For one test, the target named is T1, HERC2ZZ (Homo sapiens, UniProt O95714).
T1 sequence (O95714 2702-2755): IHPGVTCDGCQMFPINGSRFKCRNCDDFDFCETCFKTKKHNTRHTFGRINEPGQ
The test is described as follows: NMR titration. It counts as binding. Particulars: 0.1 mM 15N-labeled HERC2ZZ, 20 mM Tris pH 6.8, 100 mM NaCl, 298K. Summed up:
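Human HERC2ZZ (aa 2702-2755, plus an extra C-terminal Trp) was expressed in BL21(DE3) RIL in minimal medium with 15NH4Cl and 0.05 mM ZnCl2, induced with 0.2 mM IPTG for 20 h at 16 °C. The His8-SUMO tag was removed with Ulp1, followed by size exclusion. Sample also held 2-5 mM DTT and 10% D2O.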

The next test concerns HERC2ZZ D2709A. Put plainly: NMR titration. Type of test: binding, human. Particulars: 15N-labeled D2709A HERC2ZZ, 20 mM Tris pH 6.8, 100 mM NaCl, 298K; Figures 3G, 3H, S9.

This is an account of results in PMC11537069 (Structure (London, England : 1993), 2020).

On to SUMO1FL: full-length SUMO1 protein, for which the “exchange regime of CSPs in HERC2ZZ on the NMR timescale” value in the test with HERC2ZZ is “intermediate exchange regime”. In the test on HERC2ZZ D2709A, the “interaction with SUMO1 ligand upon D2709A substitution (NMR titration)” value is listed as “abolished”. Consider `C[C@H](N)C(=O)O` [alanine, reference compound], for which, at HERC2ZZ (50-fold excess of alanine, Figure S5), the “CSPs in HERC2ZZ upon addition of free alanine amino acid” value is recorded as “no CSPs”.
